ChEMBL document CHEMBL1938372, “Design and synthesis of conformationally constrained inhibitors of non-nucleoside reverse transcriptase” (J Med Chem, 2011)
≈ marks a conversion by molar mass, not a printed value. Calls of active or inactive are those of the source. No cut-off for these calls is given here.

Columns and labels:
Rattus norvegicus = test: Dose normalised AUC in Sprague-Dawley rat at 10 mg/kg, po by LC-MS analysis; type: ADME, organism-based; design: dose 10 mg/kg, route oral; conditions: in vivo
How it was run: (§1)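 PK in Sprague-Dawley rats (iv solution in DMSO via an indwelling jugular cannula, or oral suspension in aqueous methylcellulose/Methocel) and beagle dogs (iv and oral given crossover, same vehicles). Plasma levels by LC-MS. F from oral versus iv dose-normalized AUC. Average of at least two animals; rat values within 25% of the mean.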

[1] = tested on: Human immunodeficiency virus; test: Antiviral activity against Human immunodeficiency virus expressing reverse transcriptase Y181C mutant infected in human MT4 cells by p24 antigen assay in the presence of 10% FBS; type: functional; conditions: Human immunodeficiency virus 1, MT4; read-out: CIC95
How it was run: (§2)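 Antiviral spread assay in MT-4 human T-lymphoid cells kept in RPMI 1640 with 10% FBS. Value is the CIC95, the concentration inhibiting virus replication by >95%. Reported as the geometric mean of at least two determinations, all within 2-fold of the mean. Cytotoxicity was checked up to the assay upper limit of 8.3 μM.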

[2] = Plasma clearance in Sprague-Dawley rat at 10 mg/kg, po and 2 mg/kg, iv; type: ADME, organism-based; how it was run: as §1
[3] = Half life in Sprague-Dawley rat at 10 mg/kg, po and 2 mg/kg, iv; type: ADME, organism-based; conditions: in vivo; how it was run: as §1
[4] = tested on: Human immunodeficiency virus; test: Antiviral activity against Human immunodeficiency virus harboring reverse transcriptase G190A mutant assessed as inhibition of viral replication; type: functional, organism-based
How it was run: (§3)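 Phenosense cell culture assay against a panel of clinically derived RT mutant viruses in the presence of 10% FBS. IC50 is the compound concentration blocking 50% of viral replication. Each value is the average of two determinations.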

[5] = Bioavailability in Beagle dog at 2 mg/kg, po and 0.5 mg/kg, iv; type: ADME, organism-based, Canis lupus familiaris; conditions: in vivo; how it was run: as §1
[6] = tested on: Human immunodeficiency virus; test: Antiviral activity against Human immunodeficiency virus harboring reverse transcriptase L100l mutant assessed as inhibition of viral replication; type: functional, organism-based; how it was run: as §3
[7] = tested on: Human immunodeficiency virus; test: Antiviral activity against Human immunodeficiency virus harboring reverse transcriptase K103N/P225H double mutant assessed as inhibition of viral replication; type: functional, organism-based; how it was run: as §3
[8] = Plasma clearance in Beagle dog at 2 mg/kg, po and 0.5 mg/kg, iv; type: ADME, organism-based, Canis lupus familiaris; how it was run: as §1
[9] = Inhibition of Human immunodeficiency virus reverse transcriptase by SPA assay
[10] = tested on: Human immunodeficiency virus; test: Antiviral activity against Human immunodeficiency virus harboring reverse transcriptase Y181C mutant assessed as inhibition of viral replication; type: functional, organism-based; how it was run: as §3
[11] = tested on: Human immunodeficiency virus; test: Antiviral activity against Human immunodeficiency virus harboring reverse transcriptase K101E/G190A double mutant assessed as inhibition of viral replication; type: functional, organism-based; how it was run: as §3
[12] = tested on: Human immunodeficiency virus; test: Antiviral activity against Human immunodeficiency virus expressing reverse transcriptase K103N mutant infected in human MT4 cells by p24 antigen assay in the presence of 10% FBS; type: functional; conditions: Human immunodeficiency virus 1, MT4; read-out: CIC95; how it was run: as §2
[13] = tested on: Human immunodeficiency virus; test: Antiviral activity against Human immunodeficiency virus harboring reverse transcriptase G190S mutant assessed as inhibition of viral replication; type: functional, organism-based; how it was run: as §3
[14] = tested on: Human immunodeficiency virus; test: Antiviral activity against wild type Human immunodeficiency virus assessed as inhibition of viral replication; type: functional, organism-based
[15] = Solubility of the compound in water at pH 7; type: physicochemical
How it was run: (§4)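 Water solubility of the solid compound measured at pH 2 and at pH 7.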

[16] = tested on: Human immunodeficiency virus; test: Antiviral activity against Human immunodeficiency virus expressing wild type reverse transcriptase infected in human MT4 cells by p24 antigen assay in the presence of 50% normal human serum; type: functional; conditions: Human immunodeficiency virus 1, MT4; read-out: CIC95
How it was run: (§5)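 MT-4 human T-lymphoid cells in RPMI 1640 with either 10% FBS or 50% NHS; CIC95 taken as the concentration inhibiting virus spread/replication by >95%. Geometric mean of at least two determinations, individual values within 2-fold; SEM given when ≥3 determinations.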

[17] = Solubility of the compound in water at pH 2; type: physicochemical; how it was run: as §4
[18] = tested on: Human immunodeficiency virus; test: Antiviral activity against Human immunodeficiency virus expressing wild type reverse transcriptase infected in human MT4 cells by p24 antigen assay in the presence of 10% FBS; type: functional; conditions: Human immunodeficiency virus 1, MT4; read-out: CIC95; how it was run: as §5
[19] = Half life in Beagle dog at 2 mg/kg, po and 0.5 mg/kg, iv; type: ADME, organism-based, Canis lupus familiaris; conditions: in vivo; how it was run: as §1
[20] = Bioavailability in Sprague-Dawley rat at 10 mg/kg, po and 2 mg/kg, iv; type: ADME, organism-based; conditions: in vivo; how it was run: as §1
[21] = target: Human immunodeficiency virus type 1 reverse transcriptase (Human immunodeficiency virus 1, UniProt Q72547, Y181C); test: Inhibition of Human immunodeficiency virus reverse transcriptase Y181C mutant by SPA assay
How it was run: (§6)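 Recombinant HIV-1 RT polymerase scintillation proximity assay run with mutant enzyme, reported as Ki (nM). Values are geometric means of at least two determinations, each within 2-fold of the mean; SEM is given where there were ≥3 determinations.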

[22] = tested on: Human immunodeficiency virus; test: Antiviral activity against multidrug-resistant Human immunodeficiency virus assessed as inhibition of viral replication; type: functional, organism-based; how it was run: as §3
[23] = tested on: Human immunodeficiency virus; test: Antiviral activity against Human immunodeficiency virus harboring reverse transcriptase Y188L mutant assessed as inhibition of viral replication; type: functional, organism-based; how it was run: as §3
[24] = Volume of distribution in Sprague-Dawley rat at 10 mg/kg, po and 2 mg/kg, iv; type: ADME, organism-based; conditions: in vivo; how it was run: as §1
[25] = tested on: Human immunodeficiency virus; test: Antiviral activity against Human immunodeficiency virus harboring reverse transcriptase V106A/G190A/F227L triple mutant assessed as inhibition of viral replication; type: functional, organism-based; how it was run: as §3
Canis familiaris = test: Dose normalised AUC in Beagle dog at 2 mg/kg, po by LC-MS analysis; type: ADME, organism-based, Canis lupus familiaris; design: dose 2 mg/kg, route oral; conditions: in vivo; how it was run: as §1
[26] = tested on: Human immunodeficiency virus; test: Antiviral activity against Human immunodeficiency virus harboring reverse transcriptase K103N/Y181C/G190A triple mutant assessed as inhibition of viral replication; type: functional, organism-based; how it was run: as §3
[27] = Volume of distribution in Beagle dog at 2 mg/kg, po and 0.5 mg/kg, iv; type: ADME, organism-based, Canis lupus familiaris; conditions: in vivo; how it was run: as §1
[28] = tested on: Human immunodeficiency virus; test: Antiviral activity against Human immunodeficiency virus harboring reverse transcriptase L100l/K103N/P225P/H triple mutant assessed as inhibition of viral replication; type: functional, organism-based; how it was run: as §3
[29] = tested on: Human immunodeficiency virus; test: Antiviral activity against Human immunodeficiency virus harboring reverse transcriptase K103N mutant assessed as inhibition of viral replication; type: functional, organism-based; how it was run: as §3
MT4 = test: Cytotoxicity against human MT4 cells up to 8.3 uM; type: cell-based
How it was run: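 MT-4 cells in RPMI 1640 with 10% FBS or 50% NHS, run alongside the antiviral CIC95 assay; cytotoxicity checked up to the assay upper limit of 8.3 μM.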

[30] = tested on: Human immunodeficiency virus; test: Antiviral activity against Human immunodeficiency virus harboring reverse transcriptase K101E/Y181C/G190A triple mutant assessed as inhibition of viral replication; type: functional, organism-based; how it was run: as §3
[31] = target: Human immunodeficiency virus type 1 reverse transcriptase (Human immunodeficiency virus 1, UniProt Q72547, K103N); test: Inhibition of Human immunodeficiency virus reverse transcriptase K103N mutant by SPA assay; how it was run: as §6

Structure (SMILES): N#Cc1cc(Cl)cc(Oc2c(Cl)ccc3c2cnn3Cc2n[nH]c3nc(N)ccc23)c1
- AUC/dose (Rattus norvegicus): 3.64 µM·h
- IC95 [1]: 68 nM
- clearance [2]: 4.7 mL/min/kg
- half-life [3]: 6.3 h
- inhibition [4]: Active
- bioavailability [5]: 32%
- inhibition [6]: Active
- inhibition [7]: Active
- clearance [8]: 7.6 mL/min/kg
- Ki [9]: 0.61 nM
- inhibition [10]: Active
- inhibition [11]: Active
- IC95 [12]: 9.7 nM
- inhibition [13]: Active
- inhibition [14]: Active
- solubility [15]: < 0.1 µg/mL
- IC95 [16]: 43 nM
- solubility [17]: 40 µg/mL (≈ 88.8 µM)
- IC95 [18]: 4.1 nM
- half-life [19]: 2.8 h
- bioavailability [20]: 39%
- Ki [21]: 1.9 nM
- inhibition [22]: Active
- inhibition [23]: inactive
- Vd [24]: 2.5 L/kg
- inhibition [25]: inactive
- AUC/dose (Canis familiaris): 1.33 µM·h
- inhibition [26]: Active
- Vd [27]: 2 L/kg
- inhibition [28]: Active
- inhibition [29]: Active
- Activity (MT4): Non-toxic
- inhibition [30]: Active
- Ki [31]: 1.7 nM
